A selection: hits, their analogues and other compounds. The true share with any hit is near 1.5%.
CXCR6 block = blocks human CXCR6 beta-arrestin recruitment; O00574; inhibition, % at 20 µM; CHO-K1 PathHunter CXCR6 beta-arrestin, luminescence; hit rate 0.36% among 360,000; in the data active = inhibition above about 34%, passing the limit was not always enough;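 note: antagonist mode with CXCL16 agonist at 10 nM final; 0% = 10 nM CXCL16 with DMSO and 100% = unstimulated wells without agonist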
APJ ag = APJ receptor agonism; P35414; CHO-K1 APJ PathHunter beta-arrestin, luminescence; 0% DMSO wells, 100% apelin; activation, % at 20 µM; hit rate 0.11% among 330,000;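 active = activation more than six SD over the plate average, tested at 20 µM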;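 note: 0% = DMSO alone and 100% = apelin-13 at 10 nM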
Target sequence (P35414 whole entry, looked up): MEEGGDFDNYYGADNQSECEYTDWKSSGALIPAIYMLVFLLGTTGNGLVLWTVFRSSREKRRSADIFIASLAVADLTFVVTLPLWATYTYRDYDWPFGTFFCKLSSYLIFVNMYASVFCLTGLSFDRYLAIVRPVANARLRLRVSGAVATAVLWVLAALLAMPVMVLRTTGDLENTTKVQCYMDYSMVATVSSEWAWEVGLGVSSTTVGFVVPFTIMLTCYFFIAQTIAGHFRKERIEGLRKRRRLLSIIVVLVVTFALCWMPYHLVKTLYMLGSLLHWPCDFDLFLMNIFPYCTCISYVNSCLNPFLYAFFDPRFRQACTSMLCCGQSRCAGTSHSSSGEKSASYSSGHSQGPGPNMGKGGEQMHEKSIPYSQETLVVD
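Material: engineered CHO-K1 APJ arrestin reporter cells; amount: 1000 CHO-K1 reporter cells seeded per well; incubation: compound stimulation 90 min at 25 °C, detection 60 min; signal: luminescent beta-gal fragment complementation, chemiluminescent substrate; read-out basis: APJ agonist activity; controls: DMSO-only wells as negative, 10 nM Apelin-13 as positive control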
iPSC survival up = increases survival of single human iPS cells; survival enhancement, % at 20 µM; hit rate 0.044% among 360,000; hiPSC single-cell survival, ATPlite luminescence; 100% = ROCK inhibitor wells, 0% = DMSO; AID 602274; in the data active = survival enhancement above about 18%;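 note: cells exposed to compounds for 16 hours before the ATP read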
EBI2 block = antagonists of human EBI2 receptor. P32249. EBI2 beta-arrestin recruitment, luminescence, 7a,25-OHC stimulated. inhibition, % at 5 µM. hit rate 0.81% among 360,000; in the data active = inhibition above about 38%;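 note: enzyme fragment complementation signal reports receptor beta-arrestin coupling in cells; 0% = agonist plus DMSO wells and 100% = wells without agonist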
APJ antagonist = APJ receptor antagonism; CHO-K1 APJ beta-arrestin complementation, luminescence; inhibition, % at 20 µM; AID 2521; hit rate 0.32% among 330,000;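 active = inhibition above about 40% at 20 µM, limit read from the data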;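 note: cells challenged with 10 nM apelin-13 agonist together with compound; plate controls were apelin-13 plus DMSO wells for no effect and DMSO wells lacking apelin-13 for full effect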
CCR6 antagonist = CCR6 (human) receptor antagonism; inhibition, % at 20 µM; hit rate 0.49% among 340,000; P51684; CHO-K1 CCR6 PathHunter beta-arrestin, luminescence, CCL20-stimulated;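 active = compounds whose inhibition of the agonist-driven luminescence signal at 20 µM reaches about 50%, limit read from the data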;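 note: cells stimulated with CCL20 at 14 nM final; plate controls were DMSO with CCL20 for no effect and DMSO without agonist for full effect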
APJ ag conf = confirmation of human APJ apelin receptor agonists; hit rate 10% among 310; shares compounds with APJ ag; CHO-K1 APJ PathHunter beta-arrestin, luminescence; AID 2764; activation, % at 20 µM;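 active = activation above 40%, taking the highest of four retests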;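 note: plate controls were DMSO wells for no effect and apelin-13 at 10 nM for full effect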
Active calls of the source: *; nt = not tested or not shown.

SMILES | CXCR6 block | APJ ag | iPSC survival up | EBI2 block | APJ antagonist | CCR6 antagonist | APJ ag conf
CCN(C(=O)COC(=O)c1cccnc1SC)C1CCCCC1 | -6 | -1 | 0 | 13 | 8 | 4 | nt
CCN(CC)C(=S)SCC(=O)c1ccccc1 | -3 | -5 | -1 | -4 | -7 | 15 | nt
CC(C)NC(=O)C1(C)CN(S(C)(=O)=O)CC(=O)N1Cc1cccc(F)c1 (stereo not drawn) | nt | nt | nt | -3 | nt | nt | nt
N#C/C(N=Nc1ccccc1O)=N\Nc1ccccc1O | 13 | -1 | -3 | -21 | 3 | 71* | nt
COc1ccc(OC)c2sc(N(CCCN(C)C)C(=O)c3ccc(S(=O)(=O)N4CCc5ccccc5C4)cc3)nc12 | nt | 45* | nt | nt | -59 | nt | 22
C[C@H](CO)N1C[C@H](C)[C@H](CN(C)C(=O)Nc2cccc(C(F)(F)F)c2)OCc2cnnn2CCCC1=O | -7 | nt | 1 | 0 | nt | nt | nt
CCCCc1cc(O)c(CCCC)c(O)c1 | -17 | 13* | 4 | 2 | -25 | 12 | 21
COc1ccc(CN2CCC(C(=O)c3ccc(Cl)cc3)CC2)cc1 | 3 | -2 | 2 | 16 | 12 | 15 | nt
Clc1cccc(CN2CCSCC2)c1Cl | -6 | 1 | 0 | -5 | 0 | 12 | nt
CC(=O)N1CCN(C(=O)c2cccc(S(=O)(=O)Nc3c(C)n(C)n(-c4ccccc4)c3=O)c2)CC1 | -5 | 5 | 0 | 3 | -75 | 5 | nt
CC1=C(C)/C(=N\OS(=O)(=O)c2ccccc2)C=CC1=O | 51* | 41* | -4 | 16 | 38 | 87* | 33
Cc1ccc(/C=N/NC(=O)CSc2nnc(-c3ccc(Cl)cc3)n2-c2ccccc2)o1 | -16 | 17 | -2 | -52 | -215 | -68 | nt
Cc1cc(C)n2nc(SCC(=O)Nc3c(C)nn(-c4ccccc4)c3C)nc2n1 | 3 | 39* | 2 | 2 | 3 | 2 | 29
Oc1ccccc1N=N/C(=N/Nc1ccccc1O)c1ccccc1 | -15 | 1 | 1 | -10 | 1 | 16 | nt
O=C(Nn1cnnc1)c1ccc(F)cc1 | -5 | -2 | 1 | -12 | 6 | 3 | nt
O=C(NCCN1CCOCC1)C1CC(=O)N(c2cccc(C(F)(F)F)c2)C1 (stereo not drawn) | -2 | -1 | 0 | 6 | 23 | -3 | nt
COc1ccccc1NC(=O)COC(=O)c1ccc(N2CCCC2=O)cc1 | 1 | -4 | 0 | -3 | -9 | 5 | nt
CCOC(=O)c1cnc2c(cnn2C)c1Oc1ccc(OC)cc1 | -4 | -5 | 0 | 4 | 26 | 13 | nt
COc1ccc(-c2ccc(N3C(c4ccsc4)=Cc4ccc(F)cc4C3c3c[nH]c4ccccc34)cc2)cc1 (stereo not drawn) | 5 | nt | -1 | 3 | nt | nt | nt
O=[N+]([O-])c1cc(-c2nc3nc4ccccc4nc3n2CCc2ccccc2)cc([N+](=O)[O-])c1 | -6 | 17* | -1 | -6 | -49 | 13 | 10
COC(=O)Cn1cc(/C=C(/C#N)C(=O)N2CCOCC2)c2ccccc21 | 5 | 12* | -1 | -11 | -5 | 0 | 6
COc1cc2c(cc1OC)C(c1cccc([N+](=O)[O-])c1)NC(=O)C2 (stereo not drawn) | 7 | 0 | 0 | -2 | 0 | 7 | nt
CC(C)(C)OC(=O)NCCCCCNC(=O)c1nc[nH]c1C(=O)NCc1ccc(CNC(=O)OC(C)(C)C)cc1 | -26 | 12* | 4 | -39 | -22 | -7 | 9
Cc1onc(-c2ccccc2Cl)c1C(=O)O/N=C(\N)c1ccccc1 | -34 | 31* | 0 | -14 | -112 | -28 | 21
N=c1n(CC(=O)c2cccs2)c2ccccc2n1Cc1ccccc1 | 1 | 28* | 1 | -8 | -15 | 7 | 16
SMILES | CXCR6 block | APJ ag | iPSC survival up | EBI2 block | APJ antagonist | CCR6 antagonist | APJ ag conf
Cc1ccc(S(=O)(=O)N2CCC(C(=O)N3CCC3)CC2)cc1 | 5 | 1 | 1 | -6 | 7 | 10 | nt
Cc1cccc(C(=O)O/N=C(\N)Cc2cccc3ccccc23)c1 | -17 | 42* | 0 | -12 | -143 | -24 | 33
N/C(=N\OC(=O)c1ccoc1)c1ccc(Br)cc1 | -13 | 43* | 0 | -5 | -163 | -35 | 24
Cc1cccc(C(=O)OCc2cc(=O)oc3c(C)c(C)ccc23)c1O | 9 | 24* | 0 | 8 | 11 | -6 | 8
O=C(NCCc1ccccc1O)c1cc2c(cc1[N+](=O)[O-])OCO2 | -4 | nt | 0 | -1 | nt | 3 | nt
CC1CCN(S(=O)(=O)c2ccc3nc(N4CCN(c5ccccc5)CC4)ccc3c2)CC1 | nt | 53* | nt | nt | -2 | -12 | 11
CC(C)CN(Cc1cc(=O)oc2cc(-c3ccccc3)c(O)cc12)CC(C)C | -11 | 19* | 0 | -40 | -33 | -24 | 23
CCN(CC)CC(=O)c1c(N)n(Cc2ccccc2)c(=O)n(C)c1=O | -8 | -3 | -1 | -7 | -5 | 1 | nt
O=c1oc2cc(OCc3ccc([N+](=O)[O-])cc3)ccc2c2c1CCCC2 | -10 | 62* | -4 | -17 | 7 | -14 | 4
CCCCNc1c(-c2ccc(OC)c(Sc3ccc(OC)cc3)c2)nc2ccccn12 | -15 | 37* | -2 | -75 | -157 | -28 | 23
COc1ccc(N(CC(=O)N2CCN(c3cccc(C)c3C)CC2)S(=O)(=O)c2c(C)noc2C)cc1 | -5 | -2 | 0 | 23 | -5 | 11 | nt
CSc1cccc(NC(=S)NC(=O)CCc2ccccc2)c1 | -17 | 43* | 0 | 6 | -108 | -29 | 51*
CCc1ccc(N2CC(C(=O)OCC(=O)Nc3ccc(C#N)cc3)CC2=O)cc1 (stereo not drawn) | -4 | -1 | 0 | 7 | 10 | 6 | nt
N/C(=N\OC(=O)c1cccnc1)c1ccccc1Cl | -15 | 8.9* | -2 | -14 | -91 | -37 | 22
O=C(CN1C(=O)NC2(CCCC2)C1=O)Nc1ccc(C(F)(F)F)cc1 | -15 | -1 | 0 | 0 | 1 | 7 | nt
C/C(=N/Nc1ccc([N+](=O)[O-])cc1)c1c[nH]c2ccccc12 | 38 | -9 | 0 | 35 | 37 | 70* | nt
Cc1cc(C(=O)CSc2nc3ccccc3[nH]2)c(C)n1CC1CCCO1 (stereo not drawn) | -5 | 21* | -1 | -97 | -27 | -43 | 13
N#Cc1c2ccc([N+](=O)[O-])cc2[n+]([O-])n1-c1ccccc1 | -15 | 13* | -5 | -23 | -237 | nt | 12
